Source: PubChem BioAssay
Compounds with a hit are over-represented: about 1.9% of the library has one in this group of screens.
VIM-2 inhibitor – VIM-2 metallo-beta-lactamase inhibitors, primary screen, biochemical, epi-absorbance readout, Pseudomonas aeruginosa enzyme; 290,000 tested, 0.89% active; inhibition, % at 5.6 µM; purified VIM-2, nitrocefin hydrolysis, epi-absorbance fluorescence; AID 1527, 2009;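 active = inhibition above the mean of all tested compounds plus 3 SD, cutoff set per screening run, cut at about 7.5% in these data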;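 note: red hydrolysis product quenches plate fluorescence so inhibitors raise well fluorescence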
IMP-1 inh – IMP-1 metallo-beta-lactamase inhibitors, primary screen, biochemical, epi-absorbance readout, Pseudomonas aeruginosa enzyme; metallo-beta-lactamase IMP-1 (Pseudomonas aeruginosa); purified IMP-1, nitrocefin hydrolysis, epi-absorbance fluorescence; inhibition, % at 5.6 µM; 290,000 tested, 0.45% active;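 active = inhibition above the mean plus 3 SD of all compounds in the same screening run, cut at about 4.5% in these data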
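Test system: recombinant IMP-1 enzyme, purified / Medium: HEPES buffer pH 7.1 with ZnSO4 and Brij 35 / Doses: single dose, 5.6 µM / Times: 25 °C, 15 min preincubation, 25 min reaction / Detection: Epi-absorbance via hydrolysed-nitrocefin quenching of white-plate fluorescence, 480/530 nm, EDTA stop / Evaluation: percent inhibition from optical density relative to buffer-blank wells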
DNA FID counter-1 – compounds displacing fluorescent DNA intercalator, primary screen, artefact control for HCV NS3 helicase inhibitor project, biochemical, FID fluorescence; DNA fluorescent intercalator displacement; inhibition, % at 7.9 µM; 290,000 tested, 0.17% active;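 note: higher means more ethidium bromide displaced from hairpin DNA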
NS3 helicase inh – inhibitors of HCV NS3 helicase, primary screen, biochemical, Cy5 molecular beacon fluorescence; NS3 helicase DNA unwinding; 290,000 tested, 0.56% active; inhibition, % at 10.9 µM; Hepatitis C virus NS3 helicase;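 active = inhibition above the mean of all tested compounds plus 3 SD, set per campaign, cut at about 35% in these data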
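assay system = NS3 helicase fragment of HCV | buffer or medium = MOPS pH 6.5, MgCl2, DTT, Tween20, BSA | timing = 60 min unwinding reaction at 25 °C after ATP addition | signal = Cy5 beacon fluorescence read at start and 1 h | read-out basis = % inhibition of unwinding | control set = low DMSO, high thioflavine S at 110 µM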
NS3 helicase cf – HCV NS3 helicase inhibitors, retest, confirmation, biochemical, Cy5 molecular beacon fluorescence, triplicate; shares compounds with NS3 helicase inh; NS3 helicase DNA unwinding; 1,600 tested, 31% active; inhibition, % at 10.9 µM;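 active = inhibition above the mean of all tested compounds plus 3 SD, cutoff set per campaign, cut at about 36% in these data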
DNA FID counter-2 – compounds displacing fluorescent DNA intercalator, artefact control for HCV NS3 helicase inhibitor project, biochemical, FID fluorescence, triplicate; shares compounds with NS3 helicase inh; DNA fluorescent intercalator displacement; inhibition, % at 7.9 µM; 1,600 tested, 4% active;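 note: higher means more displacement of ethidium bromide from the DNA hairpin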
Each line names hits and unclear results; the compound was inactive in the other large screens (follow-up assays come after a bar, where shown). Cut-off read from the data, not from the text of the source, unless noted: active = inhibition above about 37%; inactive = the rest.

CC(=O)c1sc2nc(-c3ccco3)ccc2c1N	NS3 helicase inh 68.5 | NS3 helicase cf 46.1 | DNA FID counter-2 inactive
COCCn1c(C)cc(C2=NNC(=Nc3ccc(Cl)cc3Cl)SC2)c1C	NS3 helicase inh 36.7 | NS3 helicase cf inactive | DNA FID counter-2 inactive
O=C(NC(=S)Nc1ccc(-c2ccc(CO)o2)cc1)c1cccs1	NS3 helicase inh 36.8 | NS3 helicase cf 39.7 | DNA FID counter-2 inactive
COc1ccc(/C=C/c2nc3ccccc3c(=O)n2-c2cccc(C(=O)O)c2)cc1	NS3 helicase inh 41 | NS3 helicase cf inactive | DNA FID counter-2 inactive
CCN(CC)c1ccc(S(=O)(=O)Nc2cc(Cl)ccc2Cl)cc1NC(=S)NC(=O)C1CCCC1	NS3 helicase inh 58.4 | NS3 helicase cf inactive | DNA FID counter-2 inactive
COc1cc(/C=C2\C(=N)N3N=C(C)SC3=NC2=O)cc(OC)c1OCCOc1ccccc1C	NS3 helicase inh 45 | NS3 helicase cf inactive | DNA FID counter-2 inactive
CCc1ccc(-n2c(=S)sc3c(=O)n(-c4ccccc4)c(SCC(=O)O)nc32)cc1	none
CCCc1ccc(OCc2ccc(C(=O)N/N=C/c3cccnc3)o2)cc1	none
CCOc1cc(/C=C2\C(=N)N3N=C(CC)SC3=NC2=O)ccc1OCCOc1ccc(NC(C)=O)cc1	NS3 helicase inh 54 | NS3 helicase cf inactive | DNA FID counter-2 inactive
COc1ccccc1CC(=O)Nc1ccon1	none
CCCN(CCC)CCNC(=O)CCC(=O)Nc1ccc2nc(N3CCN(C)CC3)cc(C)c2c1	none
CCN1CCN(c2nc3ccccc3n3cnnc23)CC1	none
Cc1ccc(S(=O)(=O)NN2C(=O)/C(=C/c3cccn3C)SC2=S)cc1	NS3 helicase inh 49.6 | NS3 helicase cf 59.9 | DNA FID counter-2 inactive
C/C(=N\NC(=O)c1c(C)nc2ccccn12)c1ccco1	none
Cc1ccc(NC(=O)CC2SC(=O)NC2=O)cc1 (configuration not stated)	NS3 helicase inh 47.4 | NS3 helicase cf inactive | DNA FID counter-2 inactive
CC(C)CSC1=NSC2=NC(=O)/C(=C\c3cccs3)C(=N)N12	NS3 helicase inh 37.2 | NS3 helicase cf 53.1 | DNA FID counter-2 inactive
COCCn1c(=NC(=O)c2cc(-c3cccs3)nc3ccccc23)sc2cc(S(N)(=O)=O)ccc21	NS3 helicase inh 64.4 | NS3 helicase cf inactive | DNA FID counter-2 inactive
CCOC(=O)CN1C(=O)S/C(=C/c2ccc(OCc3ccc(C(=O)O)cc3)cc2)C1=O	NS3 helicase inh 42.2 | NS3 helicase cf inactive | DNA FID counter-2 inactive
CSc1c2c(nc3ncnn13)CCC2	none
O=C(CSc1nnc(NC(=O)c2ccc(F)cc2F)s1)NC1CCCC1	none
COc1cc(/C=C2\C(=N)N3N=C(S(C)(=O)=O)SC3=NC2=O)cc(OC)c1OCCOc1ccccc1C	none
CC12CCC(c3c(CO)nn(-c4ccccc4)c31)C2(C)C (configuration not stated)	none
Cc1ccc2[nH]c(=O)c(CN(Cc3ccco3)C(=O)CN3CCCC(C)C3)cc2c1 (configuration not stated)	none
O=C(Cn1cc(C(=O)COc2ccccc2)c2ccccc21)NCc1ccco1	NS3 helicase inh 44 | NS3 helicase cf inactive | DNA FID counter-2 inactive
CCCCC(NC(=O)Cc1c(C)c2cc3c4c(oc3cc2oc1=O)CCCC4)C(=O)O (configuration not stated)	NS3 helicase inh 40 | NS3 helicase cf 51 | DNA FID counter-2 inactive
CN(C1CCCCC1)S(=O)(=O)c1cccc(C(=O)OCC(=O)NC2CCCc3ccccc32)c1 (configuration not stated)	none
C=COC(=O)CSc1nc(-c2cccs2)ccc1C#N	NS3 helicase inh 48 | NS3 helicase cf inactive | DNA FID counter-2 inactive
Cc1sc2nc3c(SC(C)C(=O)O)cc(C(=O)c4ccccc4O)cn3c(=O)c2c1C (configuration not stated)	NS3 helicase inh 44.7 | NS3 helicase cf 69.8 | DNA FID counter-2 55.9
O=C(CSc1nnc(-c2ccc(F)cc2)o1)N1CCCC1	none
Cc1cc(-c2nc3c4c5c(sc4[nH]c(=O)n3n2)CCC5)c(C)o1	NS3 helicase inh 41 | NS3 helicase cf 76 | DNA FID counter-2 inactive
O=C1/C(=C/c2cccc(F)c2)SC(=S)N1NS(=O)(=O)c1ccccc1	NS3 helicase inh 36.8 | NS3 helicase cf 69.7 | DNA FID counter-2 inactive
O=C(O)c1ccc(-c2ccco2)n1Cc1ccccc1	IMP-1 inh 8.8, NS3 helicase inh 45.3 | NS3 helicase cf inactive | DNA FID counter-2 inactive
CCCn1c(/C=C/c2ccco2)nc2ccccc21	NS3 helicase inh 52.2 | NS3 helicase cf inactive | DNA FID counter-2 inactive
Cc1cc(NS(=O)(=O)c2ccc(NC(=O)CCCOc3ccccc3)cc2)no1	none
Fc1ccc(NC(=S)Nc2cccc3ccccc23)cc1F	NS3 helicase inh 43.8 | NS3 helicase cf inactive | DNA FID counter-2 inactive
C#CCOc1ccc(/C=C2/C(=O)N(c3cccc(C(=O)O)c3)N=C2C)cc1OC	NS3 helicase inh 39.8 | NS3 helicase cf inactive | DNA FID counter-2 inactive
Cc1ccc(Cn2c(/C=C/c3ccco3)nc3ccccc32)cc1	NS3 helicase inh 42.9 | NS3 helicase cf inactive | DNA FID counter-2 inactive
Cc1ccc(C(C(=O)NC2CCCCC2)N(Cc2cccnc2)C(=O)c2csnn2)cc1 (configuration not stated)	none
O=C(C=C1SCCS1)/C=C/c1ccco1	NS3 helicase inh 38 | NS3 helicase cf inactive | DNA FID counter-2 inactive
O=[N+]([O-])c1ccc(N2N=C(c3ccco3)CC2c2ccccc2)cc1 (configuration not stated)	NS3 helicase inh 38.2 | NS3 helicase cf inactive | DNA FID counter-2 inactive
COc1cc(NC(=O)CSc2cc(C)c3cc(C)cc(C)c3n2)c(C(=O)O)cc1OC	none
Cc1cccc(Cl)c1NC(=S)NCCc1ccccn1	none
NC(=O)C1CCN(C(=O)NC(=O)c2ccccc2)CC1	none
C=CCn1c(SCC(C)=O)nc2scc(-c3ccco3)c2c1=O	IMP-1 inh 16, NS3 helicase inh 39 | NS3 helicase cf inactive | DNA FID counter-2 inactive
CC1CC(NC(=O)N(C)C)N(C)C(=O)N1 (configuration not stated)	none
CCOC(=O)C1CCN(c2c(NCCC(C)C)c(=O)c2=O)CC1	none
N#Cc1nc(-c2ccc(OCc3ccc(Cl)cc3)cc2)oc1NCCCn1ccnc1	none
O=c1c2cc(Br)ccc2nc(-c2ccc(Cl)cc2)n1O	NS3 helicase inh 36.6 | NS3 helicase cf 40.2 | DNA FID counter-2 inactive
CSc1ccc(NC(=O)Nc2ccc(C(=O)NCC(=O)O)cc2)cc1	none | NS3 helicase cf inactive | DNA FID counter-2 inactive
CC(C)N(C(=O)CSc1nn2c(=O)c(C(C)(C)C)nnc2s1)c1ccccc1	none
